Reference: ChEMBL document CHEMBL4346669, “Novel nannocystin A analogues as anticancer therapeutics: Synthesis, biological evaluations and structure-activity relationship studies” (Eur J Med Chem, 2019)
Active and inactive are the calls of the source. The rule behind the calls is not given here.

Columns and labels:
A549 [1] = assay: Induction of apoptosis in human A549 cells after 12 hrs by Annexin-V FITC/propidium iodide staining based flow cytometric analysis; format: functional, cell-based
A-375 = assay: Antiproliferative activity against human A375 cells assessed as reduction in cell viability measured after 72 hrs by MTT assay; format: functional, cell-based; settings: A-375, 72 h
Procedure, shortened: (§1)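 Cells seeded at 5×10^3 per well and cultured overnight, then exposed for 72 h at 37 °C to six concentrations from 10 µM down to 0.0001 µM (from 10 mM DMSO stock diluted in medium; vehicle 1% DMSO in PBS). MTT at 0.5 mg/mL was added for 4 h, formazan dissolved in DMSO, and A570 read. IC50 given as mean ± SD of three independent experiments.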

A549 [2] = assay: Induction of apoptosis in human A549 cells assessed as nuclear fragmentation at 90 nM after 24 hrs by […] staining-based confocal laser scanning microscopic analysis; format: functional, cell-based
Procedure, shortened: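 A549 exposed to 30, 60 and 90 nM for 24 h, stained with Hoechst 33342, imaged by confocal laser scanning microscopy; strongly blue-fluorescent nuclei scored as apoptotic.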

A549 [3] = assay: Cell cycle arrest in human A549 cells assessed as accumulation at G1 phase at 90 nM after 24 hrs by propidium iodide/RNase A staining-based flow cytometric analysis (reference value: 57.41%); format: functional
A549 [4] = assay: Induction of apoptosis in human A549 cells assessed as late apoptotic cells at 60 nM after 12 hrs by Annexin-V FITC/propidium iodide staining based flow cytometric analysis (reference value: 1.22%); format: functional
A549 [5] = assay: Induction of apoptosis in human A549 cells assessed as increase in caspase3 expression by Western blot analysis; format: functional, cell-based
Procedure, shortened: (§2)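 A549 treated 30, 60 and 90 nM for 24 h; lysates normalized by BCA, 30 μg protein denatured in SDS buffer at 100 °C 8 min, SDS-PAGE, PVDF transfer, blocked in 5% milk/TBS-0.05% Tween 2 h, primary antibodies overnight at 4 °C, HRP anti-rabbit IgG 2 h, ECL detection; β-actin loading control.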

A549 [6] = assay: Induction of apoptosis in human A549 cells assessed as late apoptotic cells at 90 nM after 12 hrs by Annexin-V FITC/propidium iodide staining based flow cytometric analysis (reference value: 1.22%); format: functional
A549 [7] = assay: Cell cycle arrest in human A549 cells assessed as accumulation at S phase at 30 nM after 24 hrs by propidium iodide/RNase A staining-based flow cytometric analysis (reference value: 12.57%); format: functional
A549 [8] = assay: Induction of apoptosis in human A549 cells assessed as viable cells at 60 nM after 24 hrs by Annexin-V FITC/propidium iodide staining based flow cytometric analysis; format: functional; settings: A549, 24 h, read-out: Activity
Procedure, shortened: (§3)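 Time-course: A549 (2×10^5 cells/well, grown overnight) exposed to 60 nM for 6, 12 or 24 h; untreated control. Cells trypsinized, washed in cold PBS, stained 15 min with Annexin V-FITC in binding buffer, then PI, and read by flow cytometry; duplicate experiments.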

A549 [9] = assay: Inhibition of colony formation in human A549 cells at 10 to 20 nM incubated for 3 days followed by further incubation in drug-free medium and measured after 15 days by crystal violet staining-based inverted microscopic analysis; format: functional, cell-based
Procedure, shortened: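 500 A549 cells/well incubated 24 h, then treated with 5, 10 or 20 nM for 3 days, followed by drug-free medium changed every 3 days. At day 15 after plating, colonies fixed in 95% ethanol 15 min, stained with 0.1% crystal violet, counted (colony = over 100 cells); mean ± SD of three independent experiments.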

A549 [10] = assay: Induction of apoptosis in human A549 cells assessed as viable cells at 30 nM after 12 hrs by Annexin-V FITC/propidium iodide staining based flow cytometric analysis (reference value: 97.18%); format: functional; settings: A549, 12 h, read-out: Activity
A549 [11] = assay: Induction of apoptosis in human A549 cells at 60 nM by Annexin-V FITC/propidium iodide staining based flow cytometric analysis; format: functional, cell-based; settings: TDE = time-dependent effect
A549 [12] = assay: Cell cycle arrest in human A549 cells assessed as accumulation at G2 phase at 60 nM after 24 hrs by propidium iodide/RNase A staining-based flow cytometric analysis (reference value: 30.02%); format: functional
HCT-116 = assay: Antiproliferative activity against human HCT116 cells assessed as reduction in cell viability measured after 72 hrs by MTT assay; format: functional, cell-based; settings: Homo sapiens, HCT-116, 72 h; read-out: IC50
Procedure, shortened: (§4)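 Cells seeded 5×10^3/well, cultured overnight, then exposed to 10, 1, 0.1, 0.01, 0.001 and 0.0001 µM (from 10 mM DMSO stocks diluted in medium; vehicle 1% DMSO PBS) for 72 h at 37 °C. Medium replaced with 0.5 mg/mL MTT for 4 h, formazan dissolved in DMSO, A570 read. IC50 as mean ± SD of three independent experiments.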

A549 [13] = assay: Induction of apoptosis in human A549 cells assessed as necrotic cells at 60 nM after 6 hrs by Annexin-V FITC/propidium iodide staining based flow cytometric analysis; format: functional; procedure, shortened: as §3
A549 [14] = assay: Induction of apoptosis in human A549 cells assessed as increase in caspase9 expression by Western blot analysis; format: functional, cell-based; procedure, shortened: as §2
A549 [15] = assay: Induction of apoptosis in human A549 cells assessed as viable cells at 60 nM after 12 hrs by Annexin-V FITC/propidium iodide staining based flow cytometric analysis (reference value: 97.18%); format: functional; settings: A549, 12 h, read-out: Activity
A549 [16] = assay: Induction of apoptosis in human A549 cells assessed as viable cells at 90 nM after 12 hrs by Annexin-V FITC/propidium iodide staining based flow cytometric analysis (reference value: 97.18%); format: functional; settings: A549, 12 h, read-out: Activity
MCF7 = assay: Antiproliferative activity against human MCF7 cells assessed as reduction in cell viability measured after 72 hrs by MTT assay; format: functional, cell-based; settings: MCF7, 72 h; procedure, shortened: as §1
A549 [17] = assay: Induction of apoptosis in human A549 cells assessed as necrotic cells at 60 nM after 24 hrs by Annexin-V FITC/propidium iodide staining based flow cytometric analysis; format: functional; procedure, shortened: as §3
A549 [18] = assay: Antiproliferative activity against human A549 cells assessed as reduction in cell viability measured after 72 hrs by MTT assay; format: functional, cell-based; settings: Homo sapiens, A549, 72 h; read-out: IC50; procedure, shortened: as §4
A549 [19] = assay: Induction of apoptosis in human A549 cells assessed as early apoptotic cells at 30 nM after 12 hrs by Annexin-V FITC/propidium iodide staining based flow cytometric analysis (reference value: 0.32%); format: functional
A549 [20] = assay: Cell cycle arrest in human A549 cells assessed as accumulation at S phase at 60 nM after 24 hrs by propidium iodide/RNase A staining-based flow cytometric analysis (reference value: 12.57%); format: functional
A549 [21] = assay: Induction of apoptosis in human A549 cells assessed as necrotic cells at 60 nM after 12 hrs by Annexin-V FITC/propidium iodide staining based flow cytometric analysis (reference value: 1.28%); format: functional
A549 [22] = assay: Induction of apoptosis in human A549 cells assessed as necrotic cells at 30 nM after 12 hrs by Annexin-V FITC/propidium iodide staining based flow cytometric analysis (reference value: 1.28%); format: functional
A549 [23] = assay: Induction of apoptosis in human A549 cells assessed as early apoptotic cells at 60 nM after 6 hrs by Annexin-V FITC/propidium iodide staining based flow cytometric analysis; format: functional; procedure, shortened: as §3
A549 [24] = assay: Induction of apoptosis in human A549 cells assessed as early apoptotic cells at 60 nM after 24 hrs by Annexin-V FITC/propidium iodide staining based flow cytometric analysis; format: functional; procedure, shortened: as §3

COc1cc(C[C@H]2NC(=O)[C@H](C(C)C)N(C)C(=O)/C(C)=C/C[C@@H](OC)/C(C)=C/C=C/[C@@H](C)[C@@H](c3ccccc3)OC(=O)[C@H](C(C)C)NC2=O)ccc1O
Activity (A549 [1]): Dose-dependent effect
IC50 (A-375): 4.3 nM
Activity (A549 [2]): Active
Activity (A549 [3]): 37.81%
Activity (A549 [4]): 20.03%
Activity (A549 [5]): Dose-dependent effect
Activity (A549 [6]): 28.22%
Activity (A549 [7]): 13.21%
viability at 0.06 µM (A549 [8]): 54.4%
inhibition (A549 [9]): Active
viability at 0.03 µM (A549 [10]): 75.3%
Activity (A549 [11]): Tde
Activity (A549 [12]): 40.8%
IC50 (HCT-116): 48.5 nM
Activity (A549 [13]): 2.3%
Activity (A549 [14]): Dose-dependent effect
viability at 0.06 µM (A549 [15]): 66.2%
viability at 0.09 µM (A549 [16]): 55.4%
IC50 (MCF7): 15 nM
Activity (A549 [17]): 13.07%
IC50 (A549 [18]): 20.2 nM
Activity (A549 [19]): 1.21%
Activity (A549 [20]): 14.75%
Activity (A549 [21]): 10.19%
Activity (A549 [22]): 9.87%
Activity (A549 [23]): 0.34%
Activity (A549 [24]): 3.48%
